Measurements pooled from the literature.
Compare with care: the assays were run in different laboratories.
Target: Mitogen-activated protein kinase kinase kinase 12 (MAP3K12, Homo sapiens, UniProt Q12852)
Residues used in one study (Q12852 1-859): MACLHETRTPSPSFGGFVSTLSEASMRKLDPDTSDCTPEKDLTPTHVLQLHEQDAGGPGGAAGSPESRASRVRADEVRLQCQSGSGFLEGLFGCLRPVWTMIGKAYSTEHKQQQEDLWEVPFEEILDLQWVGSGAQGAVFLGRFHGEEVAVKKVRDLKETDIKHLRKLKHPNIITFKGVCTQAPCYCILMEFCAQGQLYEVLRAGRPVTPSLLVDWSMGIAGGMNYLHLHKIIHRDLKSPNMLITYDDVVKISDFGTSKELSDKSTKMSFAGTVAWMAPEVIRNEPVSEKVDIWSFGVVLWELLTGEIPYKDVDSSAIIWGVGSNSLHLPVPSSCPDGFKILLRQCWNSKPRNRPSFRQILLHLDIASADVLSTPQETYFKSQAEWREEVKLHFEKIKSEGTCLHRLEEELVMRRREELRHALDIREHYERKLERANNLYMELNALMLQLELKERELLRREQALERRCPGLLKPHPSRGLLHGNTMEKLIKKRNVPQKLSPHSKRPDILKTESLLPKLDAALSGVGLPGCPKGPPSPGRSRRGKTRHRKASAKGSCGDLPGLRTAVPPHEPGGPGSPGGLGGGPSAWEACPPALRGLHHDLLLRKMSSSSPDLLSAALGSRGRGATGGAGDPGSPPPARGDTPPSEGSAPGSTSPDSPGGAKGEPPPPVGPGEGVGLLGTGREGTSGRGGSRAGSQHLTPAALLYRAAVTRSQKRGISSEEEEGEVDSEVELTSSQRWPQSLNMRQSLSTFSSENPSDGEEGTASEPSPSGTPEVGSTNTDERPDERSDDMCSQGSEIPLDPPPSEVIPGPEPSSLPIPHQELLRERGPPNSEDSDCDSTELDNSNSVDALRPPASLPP

With `C[C@@H]1CN(c2cc(-c3n[nH]c4ccc(OC5(C)CC5)cc34)ncn2)C[C@H](C)O1` the remaining binding was 82% (cell-free assay, competition with immobilised ligand; 0.1 µM).
With `CN(c1nccc(-c2cnn3ncccc23)n1)C1CC1` the remaining binding was 100% (binding; 1 µM).
For `Cc1cnc(Nc2ccc(C(=O)N3CCC(N4CCCC4)CC3)cc2)nc1-c1cc2ccccc2s1`, the remaining binding was 8.3% (binding, competition with immobilised ligand; 1 µM).
`N[C@H]1CCN(c2nccc(-c3cnn4ncccc34)n2)C1` gave a remaining binding of 71% (binding; 1 µM).
For `COc1ncc2cc3ccccc3nc2c1C#N`, the remaining binding was 81% (cell-free assay, competition with immobilised ligand; 5 µM).
With `COc1cnc(Nc2cccc(S(N)(=O)=O)c2)nc1N1CCN(c2ccccc2)C(=O)C1` the remaining binding was 82% (binding, competition with immobilised ligand; 1 µM).
With `CC1CCCN1c1nccc(-c2cnn3ncccc23)n1` (centres unmarked) the remaining binding was 100% (binding; 1 µM).
`O=C(Nc1c[nH]nc1C(=O)NC1CCNCC1)c1cc(F)cc(F)c1` gave a remaining binding of 88% (binding, competition with immobilised ligand; 1 µM).
The remaining binding of `O=C(NCCCN1CCOCC1)c1ccc(Nc2ncc(Cl)c(-c3ccc(Cl)s3)n2)cc1` is reported as 33% (binding, competition with immobilised ligand; 1 µM).
`Nc1ncc2c(n1)-c1c([nH]c3ccc(C#CC4CC4)cc13)CCCC2` has a remaining binding of 93% (binding, competition with immobilised ligand; 1 µM).
With `CN1CCN(c2cnc3c(C4CCN(C(=O)c5ccc(OC(F)(F)F)cc5N)CC4)ncnc3c2)CC1` the remaining binding was 100% (cell-free assay, competition with immobilised ligand; 1 µM).
`Cc1cnn2ncc(-c3ccnc(N(C)C)n3)c2c1` gave a remaining binding of 83% (binding; 1 µM).
`CNCc1ccccc1-c1csc([C@H](C)Nc2nc(C)nc3cc(OC)c(OC)cc23)c1` gave a remaining binding of 97% (cell-free assay, competition with immobilised ligand; 1 µM).
For `C[C@@H]1CCN(c2nccc(-c3cnn4ncccc34)n2)C1`, the remaining binding was 75% (binding; 1 µM).
For `FC(F)(F)c1ccc2c(c1)nc(-c1cccnc1)n2C1CC1`, the remaining binding was 100% (cell-free assay, competition with immobilised ligand; 1 µM).
With `CNC(=O)[C@@H]1CC[C@@H](n2c(-c3ccc4cnccc4c3)nc3ccc(C(=O)NCc4cccc(C(N)=O)c4)cc32)C1` the remaining binding was 100% (binding, competition with immobilised ligand; 1 µM).
`CN([C@@H]1CCc2c(CC(=O)O)c3ccccc3n2C1)S(=O)(=O)c1ccc(F)cc1` has a remaining binding of 100% (cell-free assay, competition with immobilised ligand; 1 µM).
`CN(CCCC(F)(F)F)c1nccc(-c2cnn3ncccc23)n1` gave a remaining binding of 100% (binding; 1 µM).
With `O=C(N1CCS(=O)(=O)CC1)N1C[C@H](c2ccc(OC(F)(F)F)cc2)C[C@H](c2nc(C3CC3)no2)C1` the remaining binding was 0% (cell-free assay, competition with immobilised ligand; 1 µM).
`O=C(NCCCN1CCOCC1)c1ccc(Nc2nccc(-c3cc4ccccc4s3)n2)cc1` has a remaining binding of 54% (binding, competition with immobilised ligand; 1 µM).
